Assay results from different studies.
Protocols differ between the studies behind these lines.
BRAF V600E: Serine/threonine-protein kinase B-raf (BRAF, Homo sapiens, UniProt P15056, V600E)
ADORA3: Adenosine receptor A3 (ADORA3, Homo sapiens, UniProt P0DMS8)
DRD2: D(2) dopamine receptor (DRD2, Homo sapiens, UniProt P14416)
NPY1R: Neuropeptide Y receptor type 1 (NPY1R, Homo sapiens, UniProt P25929)
PARP16: Protein mono-ADP-ribosyltransferase PARP16 (PARP16, Homo sapiens, UniProt Q8N5Y8)
Blk: Tyrosine-protein kinase Blk (Blk, Mus musculus, UniProt P16277)

SMILES | target | test | conditions | inhibition [%]
CCN(CC)c1ccc(C2Nc3ccc(C(=O)c4ccccc4)cc3NC3=C2C(=O)CC(C)(C)C3)cc1 (stereo not drawn) | 5-hydroxytryptamine receptor 1E (HTR1E, Homo sapiens, UniProt P28566) | ligand displacement, radioligand | 10 µM | 5
Cc1ccc(C(CS(=O)(=O)c2ccccc2)=NN=C2N=C(c3ccc(C)cc3)CS2)cc1 | BRAF V600E | enzyme activity, inhibitor, ATP luminescence | 10 nM | 22
CC(C)CN1CCCn2c1nc1c2c(=O)n(C)c(=O)n1C | ADORA3 | ligand displacement, radioligand | 10 µM, cell membranes | 18
CC(C)(C)c1nc(-c2cccc(NS(=O)(=O)c3c(F)cccc3F)c2F)c(-c2ccnc(N)n2)s1 | BRAF V600E | enzyme activity, inhibitor, ATP luminescence | 10 µM | 95
CCOc1ccc(N2C(=O)CC(NCCc3ccccc3Cl)C2=O)cc1 (stereo not drawn) | DRD2 | enzyme activity, inhibitor | 10 µM | 42.5
CCCCCN1CCCn2c1nc1c2c(=O)n(C)c(=O)n1C | ADORA3 | ligand displacement, radioligand | 10 µM, cell membranes | 21
O=C(c1cccc(Cl)c1)N1CCN(CCNc2cc(=O)oc3ccccc23)CC1 | DRD2 | enzyme activity, inhibitor | 10 µM | -1.9
Oc1cccc(Nc2nc(-c3ccc(F)cc3F)cs2)c1 | NPY1R | cell-free assay | 10 µM | -16.2
CCCN1CCCn2c1nc1c2c(=O)n(C)c(=O)n1C | ADORA3 | ligand displacement, radioligand | 10 µM, cell membranes | 10
Nc1ccc2c(c1)CCCn1nnnc1-2 | PARP16 | enzyme activity, inhibitor | 10 µM | 53
O=C(c1ccc(Cl)cc1)N(Cc1ccccc1)C1CCCCC1 | NPY1R | cell-free assay | 10 µM | -13.6
CN(C)C1CCN(CC#Cc2nn(C3CCCC3)c3nc(NCc4ccccc4)ncc23)C1 (stereo not drawn) | Mitogen-activated protein kinase 8 (MAPK8, Homo sapiens, UniProt P45983) | enzyme activity, inhibitor, FRET | 10 µM | 8
CCN(Cc1ccccc1C(F)(F)F)C(=O)C1CCN(S(=O)(=O)c2ccc3[nH]ncc3c2)CC1 | ADORA3 | ligand displacement, radioligand | 10 µM | 14
CC(O)c1ccc(-c2ccc(CNCCc3ccc(S(N)(=O)=O)cc3)o2)cc1 (stereo not drawn) | DRD2 | enzyme activity, inhibitor | 10 µM | 22.1
CC(C)CC(C)N1CCCn2c1nc1c2c(=O)n(C)c(=O)n1C (stereo not drawn) | ADORA3 | ligand displacement, radioligand | 10 µM, cell membranes | 22
CN(C(=O)N(C)C1C2CC3CC(C2)CC1C3)c1ccc(F)c(F)c1F (stereo not drawn) | ephB (Mycobacterium tuberculosis, UniProt I6YC03) | enzyme activity, inhibitor | 10 nM | < 1
CCCCCCN1CCCn2c1nc1c2c(=O)n(C)c(=O)n1C | ADORA3 | ligand displacement, radioligand | 10 µM, cell membranes | 39
O=C1N=C(N2CCCCN2)S/C1=C\c1ccc(F)cc1O | NPY1R | ligand displacement, radioligand | 10 µM | < 10
Cn1cnc(Br)c1C1=CN(c2ncnc3[nH]cnc23)CCS1 | Serine/threonine-protein kinase Nek5 (NEK5, Homo sapiens, UniProt Q6P3R8) | enzyme activity, inhibitor, radiometric | 50 nM | 18.7
NS(=O)(=O)c1ccc(CCNCc2cccc3ccccc23)cc1 | DRD2 | enzyme activity, inhibitor | 10 µM | 42.2
O=C(CSc1nc2nccnc2c(=O)n1CCc1ccccc1)Nc1nccs1 | Phosphatidylinositol 4-kinase type 2-alpha (PI4K2A, Homo sapiens, UniProt Q9BTU6) | enzyme activity, inhibitor | 10 µM | 9
C[C@@]1(c2cccc(Nc3ccc(C4CC4)nc3)c2Cl)CC(=O)N(C2CCOCC2)C(=N)N1 | Beta-secretase 1 (BACE1, Homo sapiens, UniProt P56817) | enzyme activity, inhibitor, FRET | 10 µM | 52
CNCc1ccc(-c2cc(-c3nc(-c4ccc(S(=O)(=O)C(C)C)cc4)cnc3N)on2)cc1 | Blk | enzyme activity, inhibitor | 2 µM | 36

SMILES | target | test | conditions | inhibition [%]
Cc1ccc(CNC(=O)[C@H](CCc2ccccc2)NC(=O)[C@H](CCc2ccccc2)NC(=O)[C@H](CCc2ccccc2)NC(=O)c2cnc(C)cn2)cc1 | Neutrophil elastase (ELANE, Homo sapiens, UniProt P08246) | enzyme activity, inhibitor | 100 µM | -8
C=CN1CCCn2c1nc1c2c(=O)n(C)c(=O)n1C | ADORA3 | ligand displacement, radioligand | 10 µM, cell membranes | 11
Cc1ccc(C(CS(=O)(=O)c2ccccc2)=NNc2nc(C)c(N=Nc3ccccc3)s2)cc1 | BRAF V600E | enzyme activity, inhibitor, ATP luminescence | 0.1 µM | 42
O=C1CCCc2c(O)cccc2N1 | PARP16 | enzyme activity, inhibitor | 10 µM | 0
CCCC(C)N1CCCn2c1nc1c2c(=O)n(C)c(=O)n1C (stereo not drawn) | ADORA3 | ligand displacement, radioligand | 10 µM, cell membranes | 17
C=CCn1c(SCC(=O)NC2=NN(c3ccccc3)C(=O)C2)nnc1-c1cccs1 | DRD2 | enzyme activity, inhibitor | 10 µM | -12.8
COc1cc(NC(C)=O)c(Cl)cc1C(=O)Nc1nccs1 | NPY1R | cell-free assay | 10 µM | 6
Cc1ccc(C(CS(=O)(=O)c2ccccc2)=NNC(N)=S)cc1 | BRAF V600E | enzyme activity, inhibitor, ATP luminescence | 10 µM | 88
CNC(=O)c1cc(Oc2ccc(NC(=O)Nc3ccc(Cl)c(C(F)(F)F)c3)cc2)ccn1 | Blk | enzyme activity, inhibitor | 0.3 µM | -25
O=C1CC(N2CCN(Cc3ccccc3)CC2)C(=O)N1c1ccc2c(c1)OCCO2 (stereo not drawn) | DRD2 | enzyme activity, inhibitor | 10 µM | 34.1
O=C(Nc1ccc(S(=O)(=O)N2CCC(Cl)CC2)cc1)c1ccc([N+](=O)[O-])o1 | NPY1R | ligand displacement, radioligand | 10 µM | 7
COc1cc2c(cc1OC)-c1nnnn1CCC2 | PARP16 | enzyme activity, inhibitor | 10 µM | 83
Cc1ccc(Nc2nccc(N(C)c3ccc4c(C)n(C)nc4c3)n2)cc1S(N)(=O)=O | Dual specificity mitogen-activated protein kinase kinase 4 (Map2k4, Mus musculus, UniProt P47809) | enzyme activity, inhibitor | 0.3 µM | 11
C#CCN1CCCn2c1nc1c2c(=O)n(C)c(=O)n1C | ADORA3 | ligand displacement, radioligand | 10 µM, cell membranes | 11
O=C(c1ccc(F)cc1)N(Cc1ccccc1)C1CCCCC1 | ADORA3 | cell-free assay | 10 µM | 4
Cc1ccc(C(CS(=O)(=O)c2ccccc2)=NNC2=NC(=O)C(=NNc3ccccc3)S2)cc1 | BRAF V600E | enzyme activity, inhibitor, ATP luminescence | 10 nM | 32
CN(C)C(=O)N[C@H]1CC[C@H](CCN2CCN(c3cccc(Cl)c3Cl)CC2)CC1 | DRD2 | cell-free assay | 10 µM | 101
Cc1ccc(C(CS(=O)(=O)c2ccccc2)=NNc2nc(C)c(N=Nc3cccc(C)c3)s2)cc1 | BRAF V600E | enzyme activity, inhibitor, ATP luminescence | 10 nM | 35
CCN(CC)CCNC(=O)c1c(C)[nH]c(/C=C2\C(=O)Nc3ccc(F)cc32)c1C | Blk | enzyme activity, inhibitor | 0.3 µM | 36
CC(=O)Nc1ccc(N2C(=O)CC(NCCc3ccccc3)C2=O)cc1 (stereo not drawn) | DRD2 | enzyme activity, inhibitor | 10 µM | 37.8
Cc1ccc(C(CS(=O)(=O)c2ccccc2)=NNC2=NC(=O)C(=NNc3ccc(Cl)cc3)S2)cc1 | BRAF V600E | enzyme activity, inhibitor, ATP luminescence | 10 nM | 27
CC(=O)N[C@H]1CSSC[C@@H](C(=O)N[C@@H](Cc2c[nH]c3ccccc23)C(N)=O)NC(=O)[C@@H](Cc2ccccc2)NC(=O)[C@H](CCCNC(=N)N)NC1=O | Melanocortin receptor 3 (MC3R, Homo sapiens, UniProt P41968) | ligand displacement, radioligand | 10 µM, 40 min | 45
